Source: ChEMBL document CHEMBL3351311 (ACS Med Chem Lett, 2014)
Converted amounts (≈) assume the structure as drawn.

How the values were obtained:
[1] = molecular target: T1, cAMP and cAMP-inhibited cGMP 3',5'-cyclic phosphodiesterase 10A (Rattus norvegicus, UniProt Q9QYJ6); experiment: Inhibition of rat PDE10A expressed in Sf9 cells incubated for 60 mins using [3H]-cAMP substrate by scintillation counting method
T1 sequence (Q9QYJ6 whole entry): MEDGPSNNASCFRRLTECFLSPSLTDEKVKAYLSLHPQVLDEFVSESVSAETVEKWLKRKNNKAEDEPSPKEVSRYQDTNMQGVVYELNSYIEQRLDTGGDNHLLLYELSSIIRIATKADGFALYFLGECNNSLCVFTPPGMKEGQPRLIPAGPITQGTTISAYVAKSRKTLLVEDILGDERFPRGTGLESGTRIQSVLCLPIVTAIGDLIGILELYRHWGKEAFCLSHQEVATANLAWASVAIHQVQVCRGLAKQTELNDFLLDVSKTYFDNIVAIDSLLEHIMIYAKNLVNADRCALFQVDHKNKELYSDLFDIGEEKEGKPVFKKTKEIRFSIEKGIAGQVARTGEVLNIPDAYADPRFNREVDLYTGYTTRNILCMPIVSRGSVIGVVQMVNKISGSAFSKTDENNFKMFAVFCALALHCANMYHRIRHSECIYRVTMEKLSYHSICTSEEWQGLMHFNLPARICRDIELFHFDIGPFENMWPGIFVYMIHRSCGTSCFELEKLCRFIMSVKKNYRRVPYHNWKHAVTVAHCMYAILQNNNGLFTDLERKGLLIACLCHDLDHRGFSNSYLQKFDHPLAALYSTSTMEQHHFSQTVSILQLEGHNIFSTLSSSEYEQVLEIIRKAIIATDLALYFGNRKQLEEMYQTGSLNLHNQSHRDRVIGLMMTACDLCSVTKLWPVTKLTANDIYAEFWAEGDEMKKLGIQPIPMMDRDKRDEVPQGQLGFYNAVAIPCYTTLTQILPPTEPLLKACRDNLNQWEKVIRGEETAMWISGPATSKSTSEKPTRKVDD

[2] = Drug level in rat brain at 10 mg/kg, po after 30 mins; format: ADME, organism-based; parameters: dose 10 mg/kg, route oral; conditions: read-out: Drug uptake
[3] = Plasma concentration in rat at 10 mg/kg, po after 30 mins; format: ADME, organism-based; parameters: dose 10 mg/kg, route oral
[4] = Ratio of drug level in brain to plasma in rat at 10 mg/kg, po after 30 mins; format: ADME, organism-based; parameters: dose 10 mg/kg, route oral; conditions: read-out: BPR
[5] = Ratio of drug level in brain to plasma of Sprague-Dawley rat at 10 mg/kg, sc after 1 hr; format: ADME, organism-based; parameters: dose 10 mg/kg, route subcutaneous; conditions: read-out: BPR
Method in brief: (§1)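 Male Sprague-Dawley rats, fed (n = 3), dosed 10 mg/kg s.c. at 1 mg/mL in 20% HP-β-CD, pH 7.0. Plasma (ng/mL) and brain (ng/g) levels were measured at 0.5, 1, 2, 4, 7 and 24 h, each with SD. The brain/plasma ratio is computed at each time point.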

[6] = molecular target: cGMP-specific 3',5'-cyclic phosphodiesterase (Homo sapiens, UniProt O76074); experiment: Inhibition of human PDE5A3 expressed in Sf9 cells by scintillation counting method
Method in brief: (§2)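 IC50 values were calculated from experiments each run at eight concentrations.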

[7] = Unbound fraction in Sprague-Dawley rat brain at 10 mg/kg, sc; format: ADME, organism-based; parameters: dose 10 mg/kg, route subcutaneous
[8] = Half life in Sprague-Dawley rat at 10 mg/kg, sc; format: ADME, organism-based; parameters: dose 10 mg/kg, route subcutaneous; conditions: in vivo
Method in brief: (§3)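 Male Sprague-Dawley rats, fed (n = 3), given 10 mg/kg s.c. as a 1 mg/mL solution in 20% HP-β-CD, pH 7.0. Plasma kinetic parameters are reported as mean (SD).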

[9] = Ratio of drug level in brain to plasma of Sprague-Dawley rat at 10 mg/kg, sc after 4 hrs; format: ADME, organism-based; parameters: dose 10 mg/kg, route subcutaneous; conditions: read-out: BPR; method in brief: as §1
[10] = Tmax in Sprague-Dawley rat at 10 mg/kg, sc; format: ADME, organism-based; parameters: dose 10 mg/kg, route subcutaneous; conditions: in vivo
Method in brief: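 Fed male Sprague-Dawley rats (n = 3) were dosed subcutaneously at 10 mg/kg, formulated at 1 mg/mL in 20% HP-β-CD, pH 7.0. Plasma kinetics were followed and reported as mean (SD).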

[11] = Clearance in Sprague-Dawley rat at 2.5 mg/kg, iv; format: ADME, organism-based; parameters: dose 2.5 mg/kg, route intravenous; conditions: in vivo
Method in brief: (§4)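 Rats received 2.5 mg/kg i.v. Plasma kinetic parameters (t1/2, Cl, Vdss, AUC0-inf) are reported as mean (SD).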

[12] = Formulatability in water at pH 3.6; format: physicochemical; conditions: read-out: Activity
Method in brief: (§5)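 Formulatability in mg/mL, tested in three vehicles: water at pH 3.6, 10% β-HP-CD at pH 3.6, and 20% HP-β-CD at pH 7.0.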

[13] = molecular target: High affinity 3',5'-cyclic-AMP phosphodiesterase 7A (Homo sapiens, UniProt Q13946)
Brain = experiment: Drug level in Sprague-Dawley rat brain at 10 mg/kg, sc after 24 hrs; format: ADME, organism-based; parameters: dose 10 mg/kg, route subcutaneous; conditions: in vivo, BLD = below limit of detection; method in brief: as §1
[14] = Stability in rat liver microsomes assessed as parent compound remaining after 15 mins; format: ADME; conditions: read-out: Stability
Method in brief: (§6)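 Incubated with human or rat liver microsomes for 15 min. Result is the percent of parent compound remaining.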

Phosphodiesterase 6 = experiment: Inhibition of human PDE6AB expressed in Sf9 cells by scintillation counting method; method in brief: as §2
Cytochrome P450 3A4 = Cytochrome P450 3A4 (Homo sapiens, UniProt P08684); experiment: Inhibition of CYP3A4 in human liver microsomes; format: ADME
Method in brief: (§7)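 CYP2C19 and 3A4 were tested in a human liver microsomal CYP inhibition assay, with IC50 determination.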

[15] = Cmax in Sprague-Dawley rat at 10 mg/kg, sc; format: ADME, organism-based; parameters: dose 10 mg/kg, route subcutaneous; conditions: in vivo; method in brief: as §3
[16] = Ratio of drug level in brain to plasma of Sprague-Dawley rat at 10 mg/kg, sc after 0.5 hrs; format: ADME, organism-based; parameters: dose 10 mg/kg, route subcutaneous; conditions: read-out: BPR; method in brief: as §1
[17] = Ratio of drug level in brain to plasma of Sprague-Dawley rat at 10 mg/kg, sc after 7 hrs; format: ADME, organism-based; parameters: dose 10 mg/kg, route subcutaneous; conditions: read-out: BPR; method in brief: as §1
Salmonella typhimurium = experiment: Mutagenicity in Salmonella typhimurium at <125 ug/mL by Ames-2 test; format: toxicity, organism-based; conditions: salmonella enterica subsp. enterica serovar typhimurium
Method in brief: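 In vitro colorimetric bacterial mutagenicity assay, adapted from the AMESII Mutagenicity Assay kit.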

[18] = molecular target: Dual 3',5'-cyclic-AMP and -GMP phosphodiesterase 11A (Homo sapiens, UniProt Q9HCR9); experiment: Inhibition of human PDE11A4 expressed in Sf9 cells by scintillation counting method; method in brief: as §2
[19] = molecular target: High affinity cGMP-specific 3',5'-cyclic phosphodiesterase 9A (Homo sapiens, UniProt O76083)
Cytochrome P450 2C19 = Cytochrome P450 2C19 (Homo sapiens, UniProt P33261); experiment: Inhibition of CYP2C19 in human liver microsomes; format: ADME; method in brief: as §7
[20] = Unbound fraction in Sprague-Dawley rat plasma at 10 mg/kg, sc; format: ADME, organism-based; parameters: dose 10 mg/kg, route subcutaneous
[21] = Ratio of drug level in brain to plasma of Sprague-Dawley rat at 10 mg/kg, sc after 2 hrs; format: ADME, organism-based; parameters: dose 10 mg/kg, route subcutaneous; conditions: read-out: BPR; method in brief: as §1
[22] = Formulatability in 20% beta-HP-CD at pH 7.0; format: physicochemical; conditions: read-out: Activity; method in brief: as §5
[23] = molecular target: cGMP-inhibited 3',5'-cyclic phosphodiesterase 3B (Homo sapiens, UniProt Q13370); experiment: Inhibition of human PDE3B by scintillation counting method; method in brief: as §2
[24] = AUC (0 to infinity) in Sprague-Dawley rat at 2.5 mg/kg, iv; format: ADME, organism-based; parameters: time infinity, dose 2.5 mg/kg, route intravenous; conditions: plasma; method in brief: as §4
Rattus norvegicus [25] = experiment: Increase in cGMP levels in Wistar rat striatum at 10 mg/kg, sc after 1 hr; format: functional; conditions: route subcutaneous
Method in brief: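 Rats were dosed 10 mg/kg s.c., and striatal cGMP was measured 1 h later against vehicle-dosed animals. Five independent experiments were run (n = 4–5 each), reported as % of vehicle with range.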

[26] = Formulatability in 10% beta-HP-CD at pH 3.6; format: physicochemical; conditions: read-out: Activity; method in brief: as §5
[27] = Stability in human liver microsomes assessed as parent compound remaining after 15 mins; format: ADME; conditions: read-out: Stability; method in brief: as §6
[28] = molecular target: 3',5'-cyclic-AMP phosphodiesterase 4D (Homo sapiens, UniProt Q08499); experiment: Inhibition of human PDE4D by scintillation counting method; method in brief: as §2
[29] = Half life in Sprague-Dawley rat at 2.5 mg/kg, iv; format: ADME, organism-based; parameters: dose 2.5 mg/kg, route intravenous; conditions: in vivo; method in brief: as §4
[30] = AUC (0 to infinity) in Sprague-Dawley rat at 10 mg/kg, sc; format: ADME, organism-based; parameters: time infinity, dose 10 mg/kg, route subcutaneous; conditions: plasma; method in brief: as §3
[31] = molecular target: Dual specificity calcium/calmodulin-dependent 3',5'-cyclic nucleotide phosphodiesterase 1A (Homo sapiens, UniProt P54750); experiment: Inhibition of human PDE1A by scintillation counting method; method in brief: as §2
Rattus norvegicus [32] = experiment: Effect on cAMP levels in Wistar rat striatum at 10 mg/kg, sc after 1 hr; format: functional; conditions: route subcutaneous
Plasma [33] = experiment: Free drug concentration in Sprague-Dawley rat brain at 10 mg/kg, sc after 1 hr; format: ADME, organism-based; parameters: dose 10 mg/kg, route subcutaneous; conditions: in vivo
Method in brief: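 Free brain level at 1 h after a 10 mg/kg s.c. dose. Total brain concentration was corrected with the measured unbound brain fraction (Fub) and the unbound fraction to plasma proteins (Fup).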

Rattus norvegicus [34] = experiment: In-vivo occupancy at PDE2 in sc dosed Wistar rat brain using [3H]labeled compound in presence of 2.5 mg/kg, sc PDE10 inhibitor MP10; format: functional, organism-based; parameters: dose 2.5 mg/kg, route subcutaneous
Method in brief: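 Male Wistar rats (n = 3 per dose) were dosed s.c., co-administered with MP10 at 2.5 mg/kg s.c. Ex vivo autoradiography was done on brain slices with the tritiated compound. Occupancy is the inhibition of specific [3H] binding relative to vehicle-treated animals, and ED50 was derived against dose.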

Plasma [35] = experiment: Plasma concentration in Sprague-Dawley rat at 10 mg/kg, sc after 24 hrs; format: ADME, organism-based; parameters: dose 10 mg/kg, route subcutaneous; conditions: in vivo, BLD = below limit of detection; method in brief: as §1
[36] = Volume of distribution at steady state in Sprague-Dawley rat at 2.5 mg/kg, iv; format: ADME, organism-based; parameters: dose 2.5 mg/kg, route intravenous; conditions: in vivo, read-out: Vdss
Method in brief: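 Rats received an intravenous injection at 2.5 mg/kg. Plasma kinetics were followed and parameters reported as mean (SD).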

[37] = Selectivity index, ratio of IC50 for rat PDE10A to IC50 for human PDE2A

Sequence of cGMP-inhibited 3',5'-cyclic phosphodiesterase 3B (Q13370 whole entry): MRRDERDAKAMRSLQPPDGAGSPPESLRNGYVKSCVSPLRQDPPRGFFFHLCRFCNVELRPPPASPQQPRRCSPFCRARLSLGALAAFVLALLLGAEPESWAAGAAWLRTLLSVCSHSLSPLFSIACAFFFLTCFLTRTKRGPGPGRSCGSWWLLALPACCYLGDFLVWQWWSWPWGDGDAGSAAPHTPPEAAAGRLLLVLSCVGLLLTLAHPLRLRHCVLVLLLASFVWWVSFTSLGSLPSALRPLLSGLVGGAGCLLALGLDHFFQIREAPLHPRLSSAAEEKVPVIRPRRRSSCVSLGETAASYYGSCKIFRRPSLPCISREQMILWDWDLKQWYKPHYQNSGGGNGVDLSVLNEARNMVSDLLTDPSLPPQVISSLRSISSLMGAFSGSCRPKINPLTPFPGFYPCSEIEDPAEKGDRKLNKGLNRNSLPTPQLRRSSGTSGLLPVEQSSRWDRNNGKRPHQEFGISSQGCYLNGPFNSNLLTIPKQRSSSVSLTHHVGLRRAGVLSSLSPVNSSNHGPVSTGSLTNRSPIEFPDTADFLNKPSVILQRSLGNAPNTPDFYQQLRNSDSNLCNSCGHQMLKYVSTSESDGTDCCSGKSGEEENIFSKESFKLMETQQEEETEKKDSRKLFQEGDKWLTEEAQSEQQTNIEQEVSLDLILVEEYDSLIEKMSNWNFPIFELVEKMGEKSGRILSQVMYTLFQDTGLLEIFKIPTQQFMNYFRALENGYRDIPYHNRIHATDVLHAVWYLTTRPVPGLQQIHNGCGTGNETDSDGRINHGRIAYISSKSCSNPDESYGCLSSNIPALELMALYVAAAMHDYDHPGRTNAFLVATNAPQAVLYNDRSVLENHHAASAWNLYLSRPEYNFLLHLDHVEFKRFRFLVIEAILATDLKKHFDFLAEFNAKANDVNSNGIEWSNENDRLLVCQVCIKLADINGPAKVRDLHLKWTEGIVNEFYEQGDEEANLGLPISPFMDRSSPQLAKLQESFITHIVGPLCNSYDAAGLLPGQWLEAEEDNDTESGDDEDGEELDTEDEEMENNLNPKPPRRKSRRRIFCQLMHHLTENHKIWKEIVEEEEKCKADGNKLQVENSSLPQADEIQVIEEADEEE
Sequence of Cytochrome P450 3A4 (P08684 whole entry): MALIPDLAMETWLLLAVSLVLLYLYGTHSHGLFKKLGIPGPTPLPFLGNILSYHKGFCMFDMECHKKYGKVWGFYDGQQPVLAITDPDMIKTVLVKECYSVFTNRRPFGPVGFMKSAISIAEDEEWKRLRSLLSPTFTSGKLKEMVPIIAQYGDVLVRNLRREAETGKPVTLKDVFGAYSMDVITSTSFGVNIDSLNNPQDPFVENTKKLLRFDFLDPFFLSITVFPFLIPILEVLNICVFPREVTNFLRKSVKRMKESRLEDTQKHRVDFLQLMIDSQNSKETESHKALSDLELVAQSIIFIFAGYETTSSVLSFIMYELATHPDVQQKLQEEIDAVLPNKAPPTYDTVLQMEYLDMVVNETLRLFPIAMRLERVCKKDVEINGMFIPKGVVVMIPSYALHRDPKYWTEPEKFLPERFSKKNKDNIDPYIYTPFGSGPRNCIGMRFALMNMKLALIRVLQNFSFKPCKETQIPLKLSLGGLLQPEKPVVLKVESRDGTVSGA
Sequence of 3',5'-cyclic-AMP phosphodiesterase 4D (Q08499 whole entry): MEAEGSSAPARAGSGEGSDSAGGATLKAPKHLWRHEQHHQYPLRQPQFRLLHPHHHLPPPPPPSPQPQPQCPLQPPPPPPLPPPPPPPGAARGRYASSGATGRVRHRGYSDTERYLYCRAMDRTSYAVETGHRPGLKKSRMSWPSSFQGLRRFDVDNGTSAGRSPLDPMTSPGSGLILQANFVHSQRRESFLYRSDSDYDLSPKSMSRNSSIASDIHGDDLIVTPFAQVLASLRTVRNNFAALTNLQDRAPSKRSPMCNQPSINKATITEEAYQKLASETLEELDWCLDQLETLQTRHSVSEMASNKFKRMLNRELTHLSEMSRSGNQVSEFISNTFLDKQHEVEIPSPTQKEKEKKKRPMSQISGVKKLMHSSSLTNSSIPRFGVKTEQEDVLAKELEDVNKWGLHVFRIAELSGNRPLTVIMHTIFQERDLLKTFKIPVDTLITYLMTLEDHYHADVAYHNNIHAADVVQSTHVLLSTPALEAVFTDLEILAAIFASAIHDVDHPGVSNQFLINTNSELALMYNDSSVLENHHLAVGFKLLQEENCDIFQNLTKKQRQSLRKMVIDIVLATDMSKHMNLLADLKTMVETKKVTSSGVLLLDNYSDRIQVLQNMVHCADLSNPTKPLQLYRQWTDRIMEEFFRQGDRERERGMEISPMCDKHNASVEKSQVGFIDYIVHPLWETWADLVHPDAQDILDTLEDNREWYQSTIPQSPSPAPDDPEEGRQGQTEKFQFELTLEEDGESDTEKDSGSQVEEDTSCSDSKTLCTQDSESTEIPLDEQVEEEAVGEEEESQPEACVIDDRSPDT
Sequence of High affinity cGMP-specific 3',5'-cyclic phosphodiesterase 9A (O76083 whole entry): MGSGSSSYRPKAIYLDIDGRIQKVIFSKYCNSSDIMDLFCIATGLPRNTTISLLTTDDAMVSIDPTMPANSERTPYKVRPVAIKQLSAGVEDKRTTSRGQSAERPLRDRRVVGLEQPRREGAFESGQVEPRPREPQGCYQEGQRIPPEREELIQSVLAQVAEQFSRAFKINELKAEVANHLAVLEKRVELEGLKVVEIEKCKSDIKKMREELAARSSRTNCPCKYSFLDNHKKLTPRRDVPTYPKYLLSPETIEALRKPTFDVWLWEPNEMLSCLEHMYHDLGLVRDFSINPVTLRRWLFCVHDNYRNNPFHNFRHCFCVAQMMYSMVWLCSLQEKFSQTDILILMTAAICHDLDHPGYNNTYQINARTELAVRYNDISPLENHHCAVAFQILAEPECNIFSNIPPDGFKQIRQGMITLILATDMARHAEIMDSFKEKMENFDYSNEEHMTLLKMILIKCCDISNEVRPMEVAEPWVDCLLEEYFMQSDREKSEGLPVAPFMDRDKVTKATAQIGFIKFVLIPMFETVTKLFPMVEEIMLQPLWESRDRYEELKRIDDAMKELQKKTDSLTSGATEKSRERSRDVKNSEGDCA
Sequence of Dual specificity calcium/calmodulin-dependent 3',5'-cyclic nucleotide phosphodiesterase 1A (P54750 whole entry): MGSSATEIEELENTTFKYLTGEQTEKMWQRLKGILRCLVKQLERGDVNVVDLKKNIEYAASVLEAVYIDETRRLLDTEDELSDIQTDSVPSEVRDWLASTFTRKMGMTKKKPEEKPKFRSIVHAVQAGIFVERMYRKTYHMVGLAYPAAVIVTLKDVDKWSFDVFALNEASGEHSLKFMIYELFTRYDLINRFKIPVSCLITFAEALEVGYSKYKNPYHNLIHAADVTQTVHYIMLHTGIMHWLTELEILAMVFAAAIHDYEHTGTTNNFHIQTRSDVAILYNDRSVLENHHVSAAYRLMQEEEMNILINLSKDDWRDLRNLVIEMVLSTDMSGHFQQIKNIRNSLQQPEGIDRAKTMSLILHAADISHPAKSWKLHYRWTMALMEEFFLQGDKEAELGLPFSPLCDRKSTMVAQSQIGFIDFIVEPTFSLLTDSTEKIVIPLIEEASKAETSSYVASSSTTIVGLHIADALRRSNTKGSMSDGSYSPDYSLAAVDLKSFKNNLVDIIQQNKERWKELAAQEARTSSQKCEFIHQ
Sequence of Cytochrome P450 2C19 (P33261 whole entry): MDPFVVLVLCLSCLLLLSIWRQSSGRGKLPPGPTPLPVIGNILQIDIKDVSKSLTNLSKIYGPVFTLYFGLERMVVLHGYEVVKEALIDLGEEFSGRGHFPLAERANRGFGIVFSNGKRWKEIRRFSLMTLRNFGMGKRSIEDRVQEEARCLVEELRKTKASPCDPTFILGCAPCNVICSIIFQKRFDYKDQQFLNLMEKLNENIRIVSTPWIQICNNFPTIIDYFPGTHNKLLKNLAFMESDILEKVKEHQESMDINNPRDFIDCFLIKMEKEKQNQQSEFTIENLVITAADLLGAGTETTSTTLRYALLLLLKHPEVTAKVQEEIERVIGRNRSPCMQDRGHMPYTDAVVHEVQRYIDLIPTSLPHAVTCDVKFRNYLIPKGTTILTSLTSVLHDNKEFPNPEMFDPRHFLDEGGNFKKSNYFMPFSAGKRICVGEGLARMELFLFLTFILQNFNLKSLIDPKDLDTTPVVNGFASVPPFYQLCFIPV
Sequence of Dual 3',5'-cyclic-AMP and -GMP phosphodiesterase 11A (Q9HCR9 whole entry): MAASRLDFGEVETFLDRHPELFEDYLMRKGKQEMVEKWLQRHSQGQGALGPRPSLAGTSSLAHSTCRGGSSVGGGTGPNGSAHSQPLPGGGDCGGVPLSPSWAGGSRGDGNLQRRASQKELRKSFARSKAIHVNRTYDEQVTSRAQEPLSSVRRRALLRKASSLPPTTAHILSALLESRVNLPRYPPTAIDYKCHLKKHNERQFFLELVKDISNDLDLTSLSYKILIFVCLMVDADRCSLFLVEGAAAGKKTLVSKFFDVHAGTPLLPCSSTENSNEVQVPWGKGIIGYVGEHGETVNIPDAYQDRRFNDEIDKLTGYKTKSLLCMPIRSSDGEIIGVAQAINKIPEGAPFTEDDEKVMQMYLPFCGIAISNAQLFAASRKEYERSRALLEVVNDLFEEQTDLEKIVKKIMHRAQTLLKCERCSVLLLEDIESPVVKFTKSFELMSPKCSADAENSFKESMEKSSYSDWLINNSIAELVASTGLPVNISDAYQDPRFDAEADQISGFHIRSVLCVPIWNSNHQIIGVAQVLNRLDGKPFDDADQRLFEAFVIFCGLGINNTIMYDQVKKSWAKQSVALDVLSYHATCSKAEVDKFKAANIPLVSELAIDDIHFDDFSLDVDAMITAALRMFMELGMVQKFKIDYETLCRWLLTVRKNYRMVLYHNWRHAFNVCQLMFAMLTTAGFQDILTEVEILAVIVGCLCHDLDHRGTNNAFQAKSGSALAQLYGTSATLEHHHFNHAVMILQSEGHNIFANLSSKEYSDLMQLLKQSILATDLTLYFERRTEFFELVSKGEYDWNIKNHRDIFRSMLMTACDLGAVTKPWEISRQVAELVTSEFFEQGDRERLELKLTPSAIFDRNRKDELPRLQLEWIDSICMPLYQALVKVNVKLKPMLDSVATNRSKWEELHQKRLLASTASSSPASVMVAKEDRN

COc1ccc(Cl)c(-c2nnc3c(C)nc4ccc(CN5CCOCC5)cc4n23)c1
IC50 [1]: 0.106 µM

COc1ccc(Cc2nn3c([C@@H](CCCc4ccccc4)[C@@H](C)O)nc(C)c3c(=O)[nH]2)cc1OC
concentration at 0.5 h [2]: 3.6 ng/g | concentration at 0.5 h [3]: 72.9 ng/mL | Kp at 0.5 h [4]: 0.05

CCCCOc1cncc(-c2nnc3c(C)nc4ccc(CN5CCOCC5)cc4n23)c1
Kp at 1 h [5]: 1.1 | IC50 [6]: > 10 µM | fraction unbound [7]: 0.14 | half-life [8]: 60 min | Kp at 4 h [9]: 1.1 | Tmax [10]: 40.2 min | clearance [11]: 130 mL/min/kg | solubility [12]: 4 mg/mL (≈ 9.25 mM) | IC50 [13]: > 10 µM | Drug uptake (Brain): BLD | remaining at 0.25 h [14]: 0% | IC50 (Phosphodiesterase 6): > 10 µM | IC50 (Cytochrome P450 3A4): > 10 µM | Cmax [15]: 658 ng/mL | Kp at 0.5 h [16]: 1.4 | Kp at 7 h [17]: 0.93 | Activity (Salmonella typhimurium): Non-toxic | IC50 [18]: 2.14 µM | IC50 [19]: > 10 µM | IC50 (Cytochrome P450 2C19): > 10 µM | fraction unbound [20]: 0.31 | Kp at 2 h [21]: 1.1 | solubility [22]: 16 mg/mL (≈ 37 mM) | IC50 [23]: > 10 µM | AUC(0-inf) [24]: 305 ng·h/mL | Activity (Rattus norvegicus [25]): 251% | solubility [26]: 15 mg/mL (≈ 34.7 mM) | remaining at 0.25 h [27]: 0% | IC50 [28]: > 10 µM | half-life [29]: 18.6 min | AUC(0-inf) [30]: 1670 ng·h/mL | IC50 [31]: > 10 µM | Activity (Rattus norvegicus [32]): 109% | Drug uptake(free) (Plasma [33]): 67 nM | EC50 (Rattus norvegicus [34]): 0.021 µM | ED50 (Rattus norvegicus [34]; sc, route subcutaneous): 4.3 mg/kg | Cp (Plasma [35]): BLD | Vd [36]: 2.7 L/kg

Cc1nc2ccc(CN3CCOCC3)cc2n2c(-c3cncc(OC(C)C)c3)nnc12
IC50 [1]: > 10 µM

Cc1nc2ccc(CN3CCOCC3)cc2n2c(-c3ccccc3Cl)nnc12
Ratio IC50 [37]: 13
